Screen size: about 320,000 compounds; about 380 (0.12%) were called active. The sample as a whole holds a higher share of actives than the screen did. Values without a mark were called inactive.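 Rule for the calls: active = percent inhibition above the cutoff of mean plus 3 SD of all tested compounds, set per screening campaign (cut at about 20% in these data); inactive = the rest.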
molecular target: Photoreceptor-specific nuclear receptor (Homo sapiens) (UniProt Q9Y5X4); test: inhibitors of NR2E3-RetCOR corepressor binding, primary screen, NR2E3 agonist project, biochemical, TR-FRET, GST-NR2E3, biotin-RetCOR (AID 2300); conditions: 1536-well, at 4.78 µM, hits give high values;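 note: 0% = DMSO wells and 100% = biotin wells as full block of FRET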
Outline: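 System: GST-tagged NR2E3 plus biotinylated RetCOR corepressor; Buffer or medium: pH 7.5 Tris-based buffer; Probe or stimulus: RetCOR corepressor, biotinylated, 7 nM; Doses: compound at 4.8 µM, single dose; Schedule: 5 h incubation at 4 °C; Technique: time-resolved FRET; Evaluation: percent inhibition of TR-FRET ratio; Replication: one well per compound, singlicate testing.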

Photoreceptor-specific nuclear receptor (Homo sapiens), sequence (Q9Y5X4 whole entry, looked up): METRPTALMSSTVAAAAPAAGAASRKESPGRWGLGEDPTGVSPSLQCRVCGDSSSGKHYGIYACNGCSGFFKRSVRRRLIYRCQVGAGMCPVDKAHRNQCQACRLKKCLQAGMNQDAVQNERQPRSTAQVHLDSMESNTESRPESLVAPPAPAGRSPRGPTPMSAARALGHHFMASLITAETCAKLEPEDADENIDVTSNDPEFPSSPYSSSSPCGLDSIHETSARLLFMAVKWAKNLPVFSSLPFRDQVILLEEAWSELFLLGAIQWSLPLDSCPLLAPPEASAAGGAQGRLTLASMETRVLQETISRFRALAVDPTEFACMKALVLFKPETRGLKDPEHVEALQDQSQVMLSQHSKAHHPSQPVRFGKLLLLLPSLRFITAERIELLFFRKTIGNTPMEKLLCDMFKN

Structure (SMILES) | inhibition of corepressor binding
Cc1coc2c(O)cc3c(c12)OC1(N2CCCCC2)C(=O)NCCCC31 (stereo unspecified) | -2.68%
O=c1cnnc(Nc2ccccc2F)[nH]1 | 3.47%
CCCOn1c(-n2nc(C)cc2C)nc2ccccc2c1=O | -0.33%
Cc1ccc(-c2nc(CSCC(=O)NC3CCN(Cc4ccccc4)CC3)c(C)o2)cc1 | 1.78%
Cc1ccc2c(c1)N(CC(=O)N1CCC(C)CC1)C(=O)c1cccnc1O2 | 3.77%
O=C(CCN1C(=O)c2ccncc2C1=O)Nc1cc(F)ccc1F | -0.36%
COC(=O)C1=NN(c2ccccc2)C2C(=O)N(c3ccccc3OC)C(=O)C12 (stereo unspecified) | -1.01%
COc1ccc(N2CCN(C(=O)C3CCN(S(=O)(=O)c4ccc(C)cc4)CC3)CC2)cc1 | 6.37%
Cc1cc(NC(=O)Nc2ccccc2[N+](=O)[O-])no1 | 0.41%
COCC(=O)N1CCCC(C(=O)c2ccc(C(F)(F)F)cc2)C1 (stereo unspecified) | 3.84%
C=CCNC(=O)CSc1nc2sc(C)c(C)c2c(=O)[nH]1 | -1.07%
COc1cc([C@H](Cc2ccccc2)NC(C)=O)oc(=O)c1 | -1.34%
CC1(C)CN(c2ccc(-c3ccnc4ncnn34)cc2)C1=O | -0.76%
O=C(Nc1ccccc1Cl)NC1(C(=O)N2CCOCC2)CCCCC1 | 1.2%
CCc1nn(CCCC(=O)NCc2ccc(C)cc2)c(=O)c2cc3occc3n12 | 1.62%
CC(=O)c1sc2nc(SCC(=O)N3CCCCC3)[nH]c(=O)c2c1C | 29.3% (active)
O=C(C(Cc1ccccc1)n1cccc1)N1CCN(C2CCCCC2)CC1 (stereo unspecified) | -0.53%
O=C(CCCCO)c1ccc(O)c(Cl)c1 | -2.2%
COC(C)(C)[C@]12CC(O)(C(C)C)ON1[C@H]1CCCCC1N2O (stereo partly specified) | -1%
CCc1ccc(CN(C)C(=O)C2CCC(=O)N(Cc3cccc(OC)c3)C2)nc1 (stereo unspecified) | -4.58%
COc1ccc2c3c1O[C@H]1C[C@@H](O)C=C[C@@]31CCN(C)C2 | 4.69%
Cc1ccc(S(=O)(=O)NC2(C(F)(F)F)NC(=O)N(CCc3ccccc3)C2=O)cc1 (stereo unspecified) | 1.1%
N=c1n(CCc2ccccc2)c2ccccc2n1Cc1ccccc1F | -5.83%
O=C1C(=O)N(CCCN2CCOCC2)C(c2ccc([N+](=O)[O-])cc2)/C1=C(\O)c1ccc2c(c1)OCCO2 (stereo unspecified) | 2.15%
COc1cc2[nH]c(=S)n(Cc3ccc(C)o3)c(=O)c2cc1OC | 23.2% (active)
CCc1ccc(S(=O)(=O)Nc2cc3c(cc2N2CCCCC2)n(C)c(=O)c(=O)n3C)cc1 | -2.2%
